NR2E3 ag-1 – activates human photoreceptor nuclear receptor NR2E3; Q9Y5X4; GST-NR2E3/biotin-RetCOR TR-FRET, 1536-well; hit rate 0.12% among 320,000; inhibition of corepressor binding, % at 4.78 µM;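 active means percent inhibition above the cutoff of mean plus 3 SD of all tested compounds, set per screening campaign, cut at about 20% in these data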;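 further: 0% = DMSO wells and 100% = biotin wells as full block of FRET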
Target sequence (Q9Y5X4 whole entry, looked up): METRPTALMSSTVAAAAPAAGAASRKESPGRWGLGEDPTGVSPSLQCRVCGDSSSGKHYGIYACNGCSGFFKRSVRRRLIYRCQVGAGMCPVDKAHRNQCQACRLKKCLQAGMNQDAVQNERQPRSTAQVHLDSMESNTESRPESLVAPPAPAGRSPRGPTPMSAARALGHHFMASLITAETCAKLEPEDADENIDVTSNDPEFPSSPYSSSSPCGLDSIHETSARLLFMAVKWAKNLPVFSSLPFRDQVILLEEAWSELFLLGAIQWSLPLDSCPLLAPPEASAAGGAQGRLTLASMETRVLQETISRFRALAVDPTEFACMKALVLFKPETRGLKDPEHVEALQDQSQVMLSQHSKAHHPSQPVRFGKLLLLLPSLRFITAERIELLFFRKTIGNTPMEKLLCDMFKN
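Material – GST-tagged NR2E3 plus biotinylated RetCOR corepressor · Quantity – NR2E3 fusion 1.35 nM · Times – 5 h incubation at 4 °C · Medium – pH 7.5 Tris-based buffer · Technique – TR-FRET, Eu(K)-anti-GST donor, streptavidin-D2 acceptor, ex 340, em 617/671 nm · Benchmarks – high control biotin, low control 0.6% DMSO · Format – 1536-well plates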
697 NFkB inh – inhibitors of the PMA/ionomycin-induced NF-kB reporter in 697 B cells | 697 B-cell NF-kB luciferase reporter, 16 h | inhibition, % at 4 µM | hit rate 0.33% among 330,000 | AID 435022; in the data active means inhibition above about 35%
Jurkat NFkB inh – lowers PMA/ionomycin-induced NF-kB signal in Jurkat cells; hit rate 0.53% among 330,000; inhibition, % at 4 µM; PMA/ionomycin-induced NF-kB luciferase reporter, luminescence; in the data active means inhibition above about 50%
NR2E3 ag-2 – agonists of human NR2E3 nuclear receptor | AID 602229 | hit rate 0.35% among 360,000 | CHO-S Gal4-NCOR/VP16-NR2E3 two-hybrid, luciferase | inhibition of corepressor binding, % at 3.98 µM | Q9Y5X4;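 active means inhibition above the mean of all tested compounds plus 3 SD, cut at about 70% in these data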;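 further: 0% = DMSO with NR2E3 transfected cells and 100% = cells lacking NR2E3 construct; higher means lower luciferase signal from less NR2E3 corepressor binding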
FGF22 binding – shifts melting point of recombinant human FGF22; Q9HCT0; recombinant FGF22 thermal shift, SYPRO orange fluorescence; percent of sucrose octasulfate shift, DMSO zero; activity (Tm shift, normalised), % at 9.99 µM; hit rate 1.5% among 340,000;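 active means mean Tm shift, scaled 0 neutral to 100 positive control, at about 1.3% or above, every replicate too, limit read from the data; inconclusive means no clear call, values can overlap the other calls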
Target sequence (Q9HCT0 whole entry, looked up): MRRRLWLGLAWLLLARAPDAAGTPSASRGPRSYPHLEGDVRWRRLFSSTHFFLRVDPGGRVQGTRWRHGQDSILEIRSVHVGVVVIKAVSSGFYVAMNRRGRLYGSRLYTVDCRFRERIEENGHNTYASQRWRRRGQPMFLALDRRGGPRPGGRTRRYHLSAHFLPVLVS
miR-122 sensor – inhibitors of miR-122 in Huh7 cells; Huh7 miR-122 Renilla luciferase sensor, 48 h; neutral wells = 0, positive control = 100; activation (reporter increase), % at 12.5 µM; hit rate 0.3% among 340,000;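 active means mean replicate activation score at least 90 and every replicate individually at or above 90; inconclusive means only one of the two criteria met; inactive means neither criterion met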;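 further: higher luciferase means less miR-122 activity so hits act as miR-122 inhibitors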
* = called active by the depositor; ? = inconclusive; . = no result given; [ ] = remark or other dose. Only some compounds are listed: those with a hit (about 2.2% of all), similar ones and a draw of the others.

SMILES	NR2E3 ag-1	697 NFkB inh	Jurkat NFkB inh	NR2E3 ag-2	FGF22 binding	miR-122 sensor
COc1ccc(S(=O)(=O)Nc2ccc3c(c2)C(=O)N([C@@H](C)CO)C[C@H](C)[C@H](CN(C)Cc2ccncc2)OCCCC[C@@H](C)O3)cc1	.	.	.	.	-1	10[16.7 µM]
CCCn1nc(C(=O)Nc2nc3ccccc3[nH]2)c2ccccc2c1=O	4	17	6	-27	43*	-15
Cc1noc(C)c1NC(=O)Nc1ccc2c(c1)C(=O)N([C@@H](C)CO)C[C@@H](C)[C@@H](CN(C)Cc1ccccc1)O2	.	.	.	.	0	-4[16.7 µM]
Cc1nc2ccc3nc(NC(=O)c4ccc5c(c4)OCCO5)sc3c2s1	-160	-11	-22	-36	.	0
CCc1ccc(-n2c(=S)sc3c(=O)[nH]c(SCC(=O)NC4CCCCC4)nc32)cc1	.	.	.	-17	44*	-4
Cc1cc(Cl)c(S(=O)(=O)Nc2ccc3c(c2)OCO3)cc1OCC(=O)NC1CCCCC1	0	4	16	-8	.	94*
O=C(NCCCn1ccnc1)c1cccc(S(=O)(=O)Nc2ccc(F)cc2)c1	.	-16	-6	4	0	142*
COc1ccc(NC(=S)NNC(=O)COc2ccc(Cl)cc2Cl)cc1	2	1	1	-23	.	.
COc1ccc(C(Nc2ccccn2)c2c(NC(=O)c3ccco3)sc(C)c2C)cc1 (stereo not given)	1	-6	-15	-67	44*	.
Cc1cc(C)c2oc(C(=O)Nc3ccc(S(=O)(=O)Nc4nccs4)cc3)cc(=O)c2c1	2	12	12	-5	43*	.
Cc1ccc(C)n1Cc1ccc(C(=O)O)cc1	34*	19	-4	-38	.	-12
CC(OC(=O)c1cccnc1Cl)C(=O)Nc1ccc2c(c1)OCCO2 (stereo not given)	-2	-10	0	7	43*	.
O=C(O)COc1ccccc1/C=N/NC(=O)c1cccc(S(=O)(=O)Nc2cccc(Cl)c2)c1	-1	-6	12	-9	43*	0
CN1CCN(S(=O)(=O)c2cc([N+](=O)[O-])ccc2Cl)CC1	0	20	15	-6	43*	.
CCC(C(=O)Nc1cccc(C(=O)O)c1C)c1ccccc1 (stereo not given)	0	11	5	4	43*	.
CCn1nc(C(=O)Nc2ccc(S(=O)(=O)Nc3nccs3)cc2)c2ccccc2c1=O	-1	23	-10	7	.	93*
CC(CC(=O)N1CCN(c2ccc(C(F)(F)F)cn2)CC1)n1ccnc1 (stereo not given)	0	-5	13	21	43*	.
C[C@@H]1CN([C@@H](C)CO)C(=O)c2cc(NC(=O)C3CCCCC3)ccc2O[C@@H](C)CCCCO[C@H]1CN(C)S(=O)(=O)c1ccc(F)cc1	.	.	.	.	.	0[16.7 µM]
Cc1ccc(/C=C2\SC(=S)N(CCC(=O)NNC(=O)c3ccccc3O)C2=O)cc1	3	13	16	-16	0	2
CCOC(=O)C1CCN(c2ncnc3c2cnn3-c2ccccc2)CC1	-2	27	6	-19	.	-14
CCCNC(=O)Nc1ccc2c(c1)OC[C@@H](C)N(Cc1ccc(-c3ccccn3)cc1)C[C@H](C)[C@@H](OC)CN(C)C2=O	.	.	.	.	0	.
CC(=O)N1CCN(C(=O)c2cc(S(=O)(=O)Nc3ccc(S(C)(=O)=O)cc3)ccc2Cl)CC1	0	13	-9	-11	44*	.
C(=C1c2ccccc2-c2ccccc21)c1ccccn1	.	.	.	-5	43*	4
COc1cc(C(=O)O/N=C2/C=CC(=O)C(C)=C2C)cc(OC)c1OC	.	.	.	-23	.	-6
CN(C)S(=O)(=O)c1ccc(Cl)c(NC(=O)COC(=O)CN2C(=O)C3CCCCC3C2=O)c1 (stereo not given)	-3	14	18	3	43*	.
SMILES	NR2E3 ag-1	697 NFkB inh	Jurkat NFkB inh	NR2E3 ag-2	FGF22 binding	miR-122 sensor
CCN(CC)CCN1C(=O)C(=O)/C(=C(/O)c2ccc(S(=O)(=O)N3CCOCC3)cc2)C1c1ccc(C)cc1 (stereo not given)	-2	-5	5	-21	44*	.
COc1ccc(NC(=O)N(C)C[C@H]2Oc3cc(-c4ccc(C)cc4)ccc3S(=O)(=O)N([C@H](C)CO)C[C@H]2C)cc1	.	.	.	.	1.7*	-26[16.7 µM]
Cn1nc(C(=O)NCc2ccc(F)cc2)c2ccccc2c1=O	-2	-7	-1	8	.	2
CCOC(=O)C1C(c2cccc([N+](=O)[O-])c2)C2C(=O)NN=C2CC1(C)O (stereo not given)	1	22	-3	-12	43*	.
Cn1c(SCC(=O)N/N=C/c2ccco2)nc2ccccc21	2	-19	-11	-30	43*	-7
Cn1ncc(Cl)c1C(=O)N1CCN(c2ccccc2)CC1	4	13	-7	-8	0	.
O=C(Cc1ccccn1)N[C@@H]1CC[C@@H](CCn2cc(-c3ccccc3)nn2)O[C@H]1CO	.	.	.	.	0	1[16.7 µM]
C/C=C/c1ccccc1[C@@H]1[C@H](C#N)N(S(=O)(=O)c2cccc(F)c2)[C@H]1CO	.	.	.	.	0	.
O=C(O)c1c(C(=O)N2N=C3/C(=C/c4ccccc4)CCCC3C2c2ccccc2)cccc1[N+](=O)[O-] (stereo not given)	3	-1	-8	-38	-1	.
C/C(=N\Nc1ccc(Cl)c(C(=O)O)c1)c1ccc(Br)s1	-2	-9	-11	-46	0	6
COc1ccc(CN(C)C[C@@H]2Oc3ccc(NC(=O)Nc4c(C)noc4C)cc3C(=O)N([C@H](C)CO)C[C@@H]2C)cc1	.	.	.	.	0	1[16.7 µM]
CC(NC(c1ccccc1)c1ccccc1)C(=O)N1CCCc2ccccc21 (stereo not given)	0	-10	-5	17	.	.
N#CC1=C(N)N2C(=C(C#N)C1c1ccc(Br)cc1)Nc1ccccc12 (stereo not given)	8	8	-2	.	0	.
CCc1ccc(CN(C)C(=O)c2cc(COc3c(F)cccc3F)on2)cc1	2	-3	-10	-24	0	.
Cc1ccc(S(=O)(=O)NCC(=O)NCc2ccncc2)cc1	-2	0	0	-5	.	-2
COc1ccc(CNC(=O)C[C@H]2CC[C@H]3[C@H](COc4ccc(NC(=O)C(C)C)cc4C(=O)N3C)O2)cc1	.	.	.	.	.	-35[16.7 µM]
COCC(=O)Nc1ccc2c(c1)OC[C@@H](C)N(C(=O)c1ccccc1)C[C@@H](C)[C@H](OC)CN(C)C2=O	.	.	.	.	0	-21[16.7 µM]
O=C(COC(=O)C1CC1)Nc1ncc(Cl)cc1Cl	2	-12	-6	-14	0	.
CCOC(=O)C1(Cc2ccc(Cl)cc2)CCN(C(=O)c2cc(C)nc(C)n2)CC1	0	6	-10	25	43*	-8
COCCNC(=O)C[C@H]1C[C@@H]2c3cc(NC(=O)COC)ccc3O[C@@H]2[C@H](CO)O1	.	.	.	.	.	0[16.7 µM]
COC(C(=O)N/N=C(\C)c1ccc(C)cc1)c1ccccc1 (stereo not given)	.	-4	-7	-2	0	3
O=C(CSC1=NS(=O)(=O)c2cc(F)ccc2N1)Nc1ccc(F)cc1	-5	-2	-1	5	1.7*	.
C[C@@H]1CN([C@H](C)CO)C(=O)c2cc(NC(=O)CCC(F)(F)F)ccc2O[C@H]1CN(C)Cc1ccc2c(c1)OCO2	.	.	.	.	0	-1[16.7 µM]
C/C(=N\Nc1ccccn1)c1ccc(S(=O)(=O)NCc2ccco2)cc1	4	-22	-17	-35	.	110*

Source: PubChem BioAssay (several laboratories)
